Laboratory results published in ChEMBL document CHEMBL1158182, “Antifungal activity of chalcones: a mechanistic study using various yeast strains” (Eur J Med Chem, 2008).

Experiments:
Assay type in all cases: functional
Saccharomyces cerevisiae [1] = assay: Antifungal activity against haploid Saccharomyces cerevisiae 1S by agar dilution method
How it was run: (§1)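 S. cerevisiae and K. lactis strains were tested by agar dilution on rich YPD agar at 30 °C. Compound stocks in 96% EtOH were added to the medium to give […]. Cells were suspended in water, serially diluted to 10^9–10^3 cells/ml, and plated with a metal replicator. MIC was read from growth.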

Saccharomyces cerevisiae [2] = assay: Antifungal activity against haploid Saccharomyces cerevisiae 1169 by agar dilution method; how it was run: as §1
Saccharomyces cerevisiae [3] = assay: Antifungal activity against haploid Saccharomyces cerevisiae 2180 by agar dilution method; how it was run: as §1
Saccharomyces cerevisiae [4] = assay: Antifungal activity against diploid Saccharomyces cerevisiae 1a by agar dilution method; how it was run: as §1
Saccharomyces cerevisiae [5] = assay: Antifungal activity against diploid Saccharomyces cerevisiae 29a by agar dilution method; how it was run: as §1
Saccharomyces cerevisiae [6] = assay: Antifungal activity against haploid Saccharomyces cerevisiae Sigma 1278b by agar dilution method; how it was run: as §1
Saccharomyces cerevisiae [7] = assay: Antifungal activity against haploid Saccharomyces cerevisiae FY4 by agar dilution method; how it was run: as §1
Saccharomyces cerevisiae [8] = assay: Antifungal activity against haploid Saccharomyces cerevisiae 10560-6B by agar dilution method; how it was run: as §1
Saccharomyces cerevisiae [9] = assay: Antifungal activity against haploid Saccharomyces cerevisiae YSH1170 by agar dilution method; how it was run: as §1
Saccharomyces cerevisiae [10] = assay: Antifungal activity against haploid Saccharomyces cerevisiae YSH1171 by agar dilution method; how it was run: as §1
Ogataea angusta [11] = assay: Antifungal activity against Hansenula polymorpha WT1 with ade1 ura3 genotype by agar dilution method
How it was run: (§2)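 H. polymorpha strains were tested by agar dilution on rich YPD agar at 37 °C. Compound stocks in 96% EtOH were mixed into the medium to give […]. Cells were suspended in water, serially diluted to 10^9, 10^7, 10^5 and 10^3 cells/ml, and applied to the agar with a metal replicator. MIC was read from growth.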

Ogataea angusta [12] = assay: Antifungal activity against Hansenula polymorpha WT2 with ade1 met6 genotype by agar dilution method; how it was run: as §2
Ogataea angusta [13] = assay: Antifungal activity against Hansenula polymorpha CD1 with ade1 leu2 cds1 genotype by agar dilution method; how it was run: as §2
Ogataea angusta [14] = assay: Antifungal activity against Hansenula polymorpha CD2 with ade1 leu2 cds2 genotype by agar dilution method; how it was run: as §2
Ogataea angusta [15] = assay: Antifungal activity against Hansenula polymorpha CD3 with ade1 leu2 cds3 genotype by agar dilution method; how it was run: as §2
Ogataea angusta [16] = assay: Antifungal activity against Hansenula polymorpha 2a with arg1 leu2 ura3 cys1 genotype by agar dilution method; how it was run: as §2
Ogataea angusta [17] = assay: Antifungal activity against Hansenula polymorpha 2b with arg1 ade1 leu2 genotype by agar dilution method; how it was run: as §2
Ogataea angusta [18] = assay: Antifungal activity against Hansenula polymorpha D22 with arg1/arg1 ade1/ADE1 leu2/leu2 URA3/ura3 CYS1/cys1 genotype by agar dilution method; how it was run: as §2
Ogataea angusta [19] = assay: Antifungal activity against Hansenula polymorpha M2 with met2 genotype by agar dilution method; how it was run: as §2
Ogataea angusta [20] = assay: Antifungal activity against Hansenula polymorpha MC1 with met2 cys1 genotype by agar dilution method; how it was run: as §2
Ogataea angusta [21] = assay: Antifungal activity against Hansenula polymorpha AS1 with arg1 gsh2delta genotype by agar dilution method; how it was run: as §2
Ogataea angusta [22] = assay: Antifungal activity against Hansenula polymorpha M4 with met4 genotype by agar dilution method; how it was run: as §2
Ogataea angusta [23] = assay: Antifungal activity against Hansenula polymorpha AU05 with ade3 ura3 genotype by agar dilution method; how it was run: as §2
Ogataea angusta [24] = assay: Antifungal activity against Hansenula polymorpha R3 with rgh3 genotype by agar dilution method; how it was run: as §2
Ogataea angusta [25] = assay: Antifungal activity against Hansenula polymorpha CRD2 with leu2 CDR2 genotype by agar dilution method; how it was run: as §2
Kluyveromyces lactis [26] = assay: Antifungal activity against Kluyveromyces lactis 2-18B with MATalpha metA1 ura3 leu2 genotype by agar dilution method; how it was run: as §1
Kluyveromyces lactis [27] = assay: Antifungal activity against Kluyveromyces lactis 1-6A with MATalpha uraA lys arg genotype by agar dilution method; how it was run: as §1
Kluyveromyces lactis [28] = assay: Antifungal activity against Kluyveromyces lactis 2-19B with MATalpha ura lys arg genotype by agar dilution method; how it was run: as §1

Measured: MIC

O=C(/C=C/c1ccc(O)cc1)c1ccccc1 [4-HYDROXYCHALCONE]
> 40 µg/mL: Saccharomyces cerevisiae [1] | Saccharomyces cerevisiae [2] | Saccharomyces cerevisiae [3] | Saccharomyces cerevisiae [4] | Saccharomyces cerevisiae [5] | Saccharomyces cerevisiae [6] | Saccharomyces cerevisiae [7] | Saccharomyces cerevisiae [8] | Saccharomyces cerevisiae [9] | Saccharomyces cerevisiae [10] | Ogataea angusta [11] | Ogataea angusta [12] | Ogataea angusta [13] | Ogataea angusta [14] | Ogataea angusta [15] | Ogataea angusta [16] | Ogataea angusta [17] | Ogataea angusta [18] | Ogataea angusta [19] | Ogataea angusta [20] | Ogataea angusta [21] | Ogataea angusta [22] | Ogataea angusta [23] | Ogataea angusta [24] | Ogataea angusta [25] | Kluyveromyces lactis [26] | Kluyveromyces lactis [27] | Kluyveromyces lactis [28]

COc1ccc(/C=C/C(=O)c2ccc(Cl)cc2)cc1
> 40 µg/mL: Saccharomyces cerevisiae [1] | Saccharomyces cerevisiae [2] | Saccharomyces cerevisiae [3] | Saccharomyces cerevisiae [4] | Saccharomyces cerevisiae [5] | Saccharomyces cerevisiae [6] | Saccharomyces cerevisiae [7] | Saccharomyces cerevisiae [8] | Saccharomyces cerevisiae [9] | Saccharomyces cerevisiae [10] | Ogataea angusta [11] | Ogataea angusta [12] | Ogataea angusta [13] | Ogataea angusta [14] | Ogataea angusta [15] | Ogataea angusta [16] | Ogataea angusta [17] | Ogataea angusta [18] | Ogataea angusta [19] | Ogataea angusta [20] | Ogataea angusta [21] | Ogataea angusta [22] | Ogataea angusta [23] | Ogataea angusta [24] | Ogataea angusta [25] | Kluyveromyces lactis [26] | Kluyveromyces lactis [27] | Kluyveromyces lactis [28]

COc1cc(/C=C/C(=O)c2ccc(Cl)cc2)ccc1O
> 40 µg/mL: Saccharomyces cerevisiae [1] | Saccharomyces cerevisiae [2] | Saccharomyces cerevisiae [3] | Saccharomyces cerevisiae [4] | Saccharomyces cerevisiae [5] | Saccharomyces cerevisiae [6] | Saccharomyces cerevisiae [7] | Saccharomyces cerevisiae [8] | Saccharomyces cerevisiae [9] | Saccharomyces cerevisiae [10] | Ogataea angusta [11] | Ogataea angusta [12] | Ogataea angusta [13] | Ogataea angusta [14] | Ogataea angusta [15] | Ogataea angusta [16] | Ogataea angusta [17] | Ogataea angusta [18] | Ogataea angusta [19] | Ogataea angusta [20] | Ogataea angusta [21] | Ogataea angusta [22] | Ogataea angusta [23] | Ogataea angusta [24] | Ogataea angusta [25] | Kluyveromyces lactis [26] | Kluyveromyces lactis [27] | Kluyveromyces lactis [28]

O=C(/C=C/c1ccc([N+](=O)[O-])cc1)c1ccc(Cl)cc1
> 40 µg/mL: Saccharomyces cerevisiae [1] | Saccharomyces cerevisiae [2] | Saccharomyces cerevisiae [3] | Saccharomyces cerevisiae [4] | Saccharomyces cerevisiae [5] | Saccharomyces cerevisiae [6] | Saccharomyces cerevisiae [7] | Saccharomyces cerevisiae [8] | Saccharomyces cerevisiae [9] | Saccharomyces cerevisiae [10] | Ogataea angusta [11] | Ogataea angusta [12] | Ogataea angusta [13] | Ogataea angusta [14] | Ogataea angusta [15] | Ogataea angusta [16] | Ogataea angusta [17] | Ogataea angusta [18] | Ogataea angusta [19] | Ogataea angusta [20] | Ogataea angusta [21] | Ogataea angusta [22] | Ogataea angusta [23] | Ogataea angusta [24] | Ogataea angusta [25] | Kluyveromyces lactis [26] | Kluyveromyces lactis [27] | Kluyveromyces lactis [28]

COc1cccc(/C=C/C(=O)c2ccc(Cl)cc2)c1O
> 40 µg/mL: Saccharomyces cerevisiae [1] | Saccharomyces cerevisiae [2] | Saccharomyces cerevisiae [3] | Saccharomyces cerevisiae [4] | Saccharomyces cerevisiae [5] | Saccharomyces cerevisiae [6] | Saccharomyces cerevisiae [7] | Saccharomyces cerevisiae [8] | Saccharomyces cerevisiae [9] | Saccharomyces cerevisiae [10] | Ogataea angusta [11] | Ogataea angusta [12] | Ogataea angusta [13] | Ogataea angusta [14] | Ogataea angusta [15] | Ogataea angusta [16] | Ogataea angusta [17] | Ogataea angusta [18] | Ogataea angusta [19] | Ogataea angusta [20] | Ogataea angusta [21] | Ogataea angusta [22] | Ogataea angusta [23] | Ogataea angusta [24] | Ogataea angusta [25] | Kluyveromyces lactis [26] | Kluyveromyces lactis [27] | Kluyveromyces lactis [28]
